# Shown are actives, neighbours in structure and some others; about 2.4% of the full set was active somewhere.
# HNF4A DNA FP: change in binding of human HNF4A to DNA, primary screen, biochemical, fluorescence polarization, FITC-DNA. Hepatocyte nuclear factor 4-alpha (Homo sapiens), P41235. 1 h. activity change, % at 10 µM. 360,000 compounds, 0.3% hits; in the data active means activity change above about 30%, passing the limit was not always enough
# Neddyl block: inhibitors of cullin neddylation, primary screen, biochemical, TR-FRET, uHTS, NAE and Ubc12 | NEDD8-conjugating enzyme Ubc12 (Homo sapiens) + NEDD8-activating enzyme E1 regulatory … | inhibition, % at 25 µM | 360,000 compounds, 0.58% hits | AID 651699, 2012; in the data active means inhibition above about 36%
# CSN inh: inhibitors of CSN-mediated cullin deneddylation, primary screen, biochemical, fluorescence polarization, uHTS; COP9 signalosome complex subunit 5 (Homo sapiens), Q92905; Purified CSN, SCF-Nedd8-OG deneddylation; inhibition, % at 12.5 µM; 360,000 compounds, 0.38% hits; AID 651999, 2013;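 active means pattern-corrected inhibition above about 35%, with an unprinted fluorescence ratio check between 0.5 and 1.5, limit read from the data, passing the limit was not always enough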;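 further: 0% = enzyme with substrate and 100% = substrate without enzyme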
#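 Test system: Human Csn5 produced in HEK293T cells | Compound: 12.5 µM single point | Times: 90 min, room temperature | Signal: Fluorescence polarization readout | Read-out basis: % inhibition of substrate cleavage by Csn5 | Controls: no-enzyme wells high, enzyme-with-substrate wells low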
# Rin1-Abl PPI inh: inhibitors of Rin1-Abl protein binding, primary screen, biochemical, TR-FRET; inhibition, % at 7.35 µM; Tyrosine-protein kinase ABL1 (Homo sapiens) + Ras and Rab interactor 1 (Homo sapiens), …; 360,000 compounds, 0.4% hits; in the data active means inhibition above about 5%, passing the limit was not always enough
# Rpn11 inh: Rpn11 (PSMD14) deubiquitinase inhibitors, primary screen, biochemical, fluorescence polarization, uHTS | 360,000 compounds, 0.59% hits | human 26S proteasome, Ub4-pepOG fluorescence polarization; 20S core pre-blocked with epoxomicin | AID 588493, 2011 | 26S proteasome non-ATPase regulatory subunit 14 (Homo sapiens), O00487 | inhibition, % at 20 µM;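 active means inhibition at 20 µM, scaled to each plate's controls, above about 33%, limit read from the data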
# TPT1 inh: Candida albicans TPT1 enzyme inhibitors, primary screen, biochemical, fluorescence polarization; inhibition, % at 5 µM; 300,000 compounds, 0.81% hits; tRNA 2'-phosphotransferase TPT1 (Candida albicans SC5314); AID 1962, 2009; recombinant caTPT1, FP RNA substrate dephosphorylation;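 active means inhibition above the mean of all tested compounds plus 3 SD, set per screening campaign, cut at about 24% in these data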;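 further: plate controls were DMSO alone for no effect and ferristatin control at 100 nM for full effect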
# Rpn11 confirm: Rpn11 (PSMD14) deubiquitinase inhibitors, confirmation, biochemical, fluorescence polarization, single concentration; shares compounds with Rpn11 inh; purified human 26S proteasome, Ub4-pepOG fluorescence polarization; proteasome pretreated with epoxomicin; inhibition, % at 20 µM; 1,900 compounds, 29% hits; AID 602318, 2012; in the data active means inhibition above about 40%
# MMP-2 inh: MMP-2 enzyme inhibition, confirmation, counter-screen for RPN11 inhibitor project, biochemical, fluorescence, single concentration. inhibition, % at 20 µM. 1,900 compounds, 4% hits. recombinant MMP-2, FRET peptide cleavage fluorescence. shares compounds with Rpn11 inh; in the data active means inhibition above about 40%;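 further: human MMP-2 activated beforehand with APMA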
# Target sequence (P08253 whole entry, looked up): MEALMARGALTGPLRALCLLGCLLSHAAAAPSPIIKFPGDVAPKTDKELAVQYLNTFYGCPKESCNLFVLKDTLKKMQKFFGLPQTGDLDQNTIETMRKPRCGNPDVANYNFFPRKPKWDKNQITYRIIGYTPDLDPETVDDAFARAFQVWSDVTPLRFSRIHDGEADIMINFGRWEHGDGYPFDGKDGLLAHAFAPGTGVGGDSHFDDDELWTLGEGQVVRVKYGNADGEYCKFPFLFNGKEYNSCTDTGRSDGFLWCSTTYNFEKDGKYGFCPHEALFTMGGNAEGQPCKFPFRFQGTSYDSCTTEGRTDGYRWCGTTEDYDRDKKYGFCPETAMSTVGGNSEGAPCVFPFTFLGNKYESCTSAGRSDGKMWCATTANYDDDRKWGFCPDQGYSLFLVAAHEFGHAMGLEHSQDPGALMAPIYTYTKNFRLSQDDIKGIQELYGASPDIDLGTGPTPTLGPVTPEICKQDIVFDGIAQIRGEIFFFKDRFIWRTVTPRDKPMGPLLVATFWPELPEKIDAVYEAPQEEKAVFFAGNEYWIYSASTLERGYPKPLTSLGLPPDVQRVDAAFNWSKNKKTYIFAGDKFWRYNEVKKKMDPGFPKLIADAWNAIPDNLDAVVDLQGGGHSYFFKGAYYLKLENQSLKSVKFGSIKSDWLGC
# Thrombin inh: bovine thrombin protease inhibition, confirmation, counter-screen for Rpn11 inhibitor project, biochemical, fluorescence polarization, single concentration | AID 602333, 2012 | 1,900 compounds, 13% hits | shares compounds with Rpn11 inh | inhibition, % at 20 µM | bovine thrombin cleavage of Ub4-pepOG;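 active means mean inhibition at least 40% at 20 µM, or signal 3 deviations below plate average, so some actives read negative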;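 further: plate controls were thrombin with DMSO for no effect and buffer wells lacking thrombin for full effect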
# Rin1-Abl confirm: Rin1-Abl binding inhibitor retest, confirmation, biochemical, TR-FRET. shares compounds with Rin1-Abl PPI inh. purified proteins. inhibition, % at 7.35 µM. 1,300 compounds, 49% hits
# GFP quench: GFP fluorescence inhibitors and quenchers, artefact control for Rin1-Abl interaction inhibitor project, biochemical | shares compounds with Rin1-Abl PPI inh | inhibitors/quenchers counterscreen | inhibition, % at 6.75 µM | 1,300 compounds, 8.5% hits | AID 602125, 2011;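 further: ABL1-eGFP fusion protein alone without its partner RIN1-SBP; 0% = protein with vehicle and 100% = wells lacking protein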
# GFP quench DR: GFP fluorescence inhibitors and quenchers, dose response, artefact control for Rin1-Abl interaction inhibitor project, biochemical | shares compounds with Rin1-Abl PPI inh | GFP fluorescence interference/quenching counterscreen | IC50, µM | 230 tested, under 10 active; call rule not given here;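 further: ABL1-eGFP fusion protein alone without its RIN1 binding partner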
# HNF4a DNA conf: change in HNF4A binding to DNA, retest, confirmation, biochemical, fluorescence polarization, FITC-DNA | AID 1224897, 2016 | 1 h | activity change, % at 12.5 µM | 210 compounds, 99% hits | shares compounds with HNF4A DNA FP; call rule not given here
# Numbers without * were called inactive; x = not tested or not shown; + = active, no number. Unless noted, no stated cut-off is given here; in the data, active means inhibition above about 6.5%; inactive means the rest.
SMILES,HNF4A DNA FP,Neddyl block,CSN inh,Rin1-Abl PPI inh,Rpn11 inh,TPT1 inh,Rpn11 confirm,MMP-2 inh,Thrombin inh,HNF4a DNA conf,others
COc1ccc(/C=C/C(=O)OCC(=O)NC2CCCCCCC2)cc1,-3.3,1.8,-1.8,-0.2,0.4,x,x,x,x,x,
Cc1cc(Br)ccc1SCC(=O)OCC(O)=C(C#N)c1nc2ccccc2[nH]1,18.7,-114.4,17.6,2.2,38.0,x,x,x,x,x,
COc1ccc(CC(=O)OCC(=O)NCc2ccccc2Cl)cc1OC,0.2,14.0,2.5,10.1*,5.0,-1.8,x,x,x,x,Rin1-Abl confirm=3.2;GFP quench=-0.4
CCOc1ccc(N(CC(=O)Nc2ccccc2C(=O)NC(C)CC)S(C)(=O)=O)cc1 (stereo not drawn),-2.1,17.4,-0.1,1.5,-2.8,-2.1,x,x,x,x,
COc1ccc(S(=O)(=O)NC(C)C(=O)NCc2cccnc2)cc1OC (stereo not drawn),-2.3,1.0,1.0,8.4*,0.7,2.2,x,x,x,x,Rin1-Abl confirm=1.0;GFP quench=0.6
CCOC(=O)[C@]12CCCC=C1N(Cc1cccc3ccccc13)C(=O)[C@H](CC(=O)N1CCCC1)C2,-0.6,-5.8,0.5,x,x,x,x,x,x,x,
CCS(=O)(=O)C1=NSC2=NC(=O)/C(=C\c3ccc(OC(=O)c4ccco4)c(OC)c3)C(=N)N21,43.8*,-79.8,30.9,0.1,117.9*,13.5,36.1,-3.5,33.6,58.8*,
CN1C=CC(=CC=C2C=CC(=O)C=C2)C=C1,54.2*,-10.8,33.7,-4.8,82.3*,12.0,43.3*,-12.9,30.7,48.3*,
O=c1c2ccccc2cnn1Cc1nnc(-c2cccs2)o1,2.4,4.4,-0.9,-1.7,6.5,-0.9,x,x,x,x,
CSc1nsc(/C=C/Nc2ccc(F)cc2)c1C#N,51.2*,-72.6,16.5,-0.8,64.4*,24.1,28.4,-36.6,16.1,46.2*,
Nc1c(N(CCC2=CCCCC2)C(=O)C2CC2)c(=O)[nH]c(=O)n1Cc1ccccc1,1.5,1.4,-4.8,1.4,5.0,-0.7,x,x,x,x,
Cc1cc(=O)n(-c2ccc(O)cc2)[nH]1,-2.3,3.5,-4.7,3.4,-4.0,-0.7,x,x,x,x,
CC1CCCN(C(=O)Cc2cccc3ccccc23)C1 (stereo not drawn),-1.5,7.3,1.4,-3.9,-12.0,0.9,x,x,x,x,
CN(C)/C=C(\C#N)S(=O)(=O)c1ccccc1,-0.7,4.4,-6.1,1.6,-2.9,0.1,x,x,x,x,
CN1/C(=C\P(=O)(N(C)C)N(C)C)C(C)(C)c2ccccc21,39.4*,-4.1,21.6,-1.2,59.9*,-8.6,32.5,-17.9,22.1,43.1*,
CC1CCN(C2=NC(=O)/C(=C/c3cn(-c4ccccc4)nc3-c3cccc(S(=O)(=O)N(C)C)c3)S2)CC1,0.6,34.1,2.6,1.4,5.2,-3.9,x,x,x,x,
NNc1ccc([N+](=O)[O-])c2[nH][nH]c(=O)c12,-71.5,-41.6,90.6,6.0,9.7,x,x,x,x,x,
CC(=O)Nc1ccc(C(=O)Nc2cccc(-c3cnc4ccccc4n3)c2)cc1,48.4*,-13.3,86.5*,-2.4,+,x,-1.4,1.3,1.2,59.9*,
CCCCn1c(/N=C/c2ccc(N(C)C)cc2)nc2ccccc21,48.7*,-4.3,17.5,2.7,51.5*,23.8,72.5*,-14.2,59.1*,81.0*,
COc1ccc(CCn2c(N)c(C#N)c3nc4ccccc4nc32)cc1OC,0.0,14.9,1.5,-2.7,15.9,17.4,x,x,x,x,
COc1ccc(-c2ccc3c(c2)S(=O)(=O)c2cccc(C(=O)NC4CCCC4)c2C3=O)cc1OC,51.3*,-4.3,8.9,-1.2,78.5*,x,-13.2,6.1,-7.5,57.0*,
NC(=O)c1ccccc1NC(=O)c1ccc2ccccc2c1,-2.0,3.7,-2.2,0.1,2.3,-0.4,x,x,x,x,
O=C(Cc1ccccc1)c1ccc(O)cc1,-0.5,0.2,-1.8,3.3,-2.3,x,x,x,x,x,
COC(=O)c1ccc(COC(=O)c2ccc(CO)cc2)o1,-2.0,10.9,2.4,7.3*,3.2,3.5,x,x,x,x,Rin1-Abl confirm=5.8;GFP quench=-0.9
O=C(/C=C\Nc1ccc2c(c1)OCO2)c1ccc2c(c1)OCO2,80.8*,25.1,-1.2,0.9,37.7*,24.0,33.7,7.6,2.9,85.0*,
SMILES,HNF4A DNA FP,Neddyl block,CSN inh,Rin1-Abl PPI inh,Rpn11 inh,TPT1 inh,Rpn11 confirm,MMP-2 inh,Thrombin inh,HNF4a DNA conf,others
CCCOC(=O)c1ccc(NC(=O)CCC(=O)OCC)cc1,0.9,4.6,0.9,10.4*,-3.0,-4.4,x,x,x,x,Rin1-Abl confirm=13.9*;GFP quench=1.6
CCN(C1CCCCC1)S(=O)(=O)c1ccc(-n2cnnn2)c(C)c1,0.8,0.8,-4.6,13.8*,-2.1,-2.0,x,x,x,x,Rin1-Abl confirm=-0.9;GFP quench=0.3
CCCCCC1NC(=O)NC1CCCCCC(=O)O (stereo not drawn),4.4,-1.7,-1.1,14.0*,-1.1,-4.5,x,x,x,x,Rin1-Abl confirm=14.1*;GFP quench=0.2
Cc1ccc(CN2C(=O)N/C(=C\c3ccc(N4CCOCC4)cc3)C2=O)cc1,7.2,30.1,3.2,-0.1,9.0,0.6,x,x,x,x,
CCOC(=O)C1(C)CCCN(C(=O)c2ccc(-c3ccccc3)cc2)C1 (stereo not drawn),-1.6,-3.3,-1.8,2.1,2.7,x,x,x,x,x,
Cc1cccc2cc(C(c3nnnn3C(C)(C)C)N(Cc3ccco3)CC3CCCO3)c(=O)[nH]c12 (stereo not drawn),-20.7,4.8,21.7,5.8*,11.3,0.3,x,x,x,x,Rin1-Abl confirm=9.1*;GFP quench=2.8

# From PubChem BioAssay
